How the values were obtained:
Rous sarcoma virus [1] = assay: Inhibition of cell transformation by Rous Sarcoma virus; assay type: functional; conditions: read-out: ID50 (the source's name)
Summary of the method: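 Chick embryo fibroblasts at 5 × 10⁵ cells/60-mm dish, given about 200 focus-forming units of Rous sarcoma virus with drug (final 10⁻³ to 10⁻⁶ M, up to 1% Me₂SO in stock) for 8-16 h at 37 °C. Agar overlay with drug for 4 days, then second overlay. Foci counted on days 7-10; % inhibition = (1 − T/C)×100, probit analysis.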

L1210 [2] = assay: Concentration required for 50% inhibition of cell growth (L1210 Leukemia); assay type: functional, cell-based; conditions: Mus musculus, read-out: pI50 (converted)
Summary of the method: (§1)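 L1210 cells in RPMI1640 with 10% fetal calf serum, seeded at (3–4) × 10⁴ cells/mL. Drug added to final 10⁻³ to 10⁻⁶ M, duplicates, with untreated and Me₂SO controls. Incubated at 37 °C in 5% CO₂, counted by Coulter counter.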

L1210 [3] = assay: Dose required for 50% inhibition of cell growth (L1210 Leukemia) calculated at 48 hours by using probit analysis.; assay type: functional, Mus musculus; conditions: for IC50: Mus musculus, L1210, 48 h, read-out: ID50 (the source's name); summary of the method: as §1
Rous sarcoma virus [4] = assay: Compound tested for its effect on Rous sarcoma viral replication and virus yield was determined at 1e-6 M; assay type: functional
Summary of the method: (§2)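 Chick embryo cells at 5 × 10⁵ cells/60-mm dish, medium replaced with fresh Hams F10 medium plus drug solution and Rous sarcoma virus; control of medium plus virus only. On days 3 and 6, medium plus drug renewed; medium harvested two days later. Virus titer in harvests measured by drug-free focus assay on chick embryo fibroblasts and compared with control.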

Rous sarcoma virus [5] = assay: Compound was tested for percent inhibition against Rous sarcoma viral replication at 1e-6 M; assay type: functional; summary of the method: as §2
[6] = Compound was evaluated for lethal dose in mice; assay type: toxicity, organism-based; conditions: mouse, in vivo
Summary of the method: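 Swiss-Webster male mice, six per dose; compound suspended in 2.5% acacia in normal saline and injected intraperitoneally by body weight; vehicle-injected controls. LD50 calculated by probit analysis.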

Rous sarcoma virus [7] = assay: Compound was tested for percent inhibition against Rous sarcoma viral replication at 2e-5 M; assay type: functional; summary of the method: as §2
Rous sarcoma virus [8] = assay: Compound tested for its effect on Rous sarcoma viral replication and virus yield was determined at 2e-5 M; assay type: functional; summary of the method: as §2
Mus musculus = assay: Compound evaluated for % T/C of median survival time at 100 mg/kg against P388 leukemia in mice
Rous sarcoma virus [9] = assay: Compound tested for its effect on Rous sarcoma viral replication and virus yield was determined at 3e-6M; assay type: functional; summary of the method: as §2
Rous sarcoma virus [10] = assay: Compound was tested for percent inhibition against Rous sarcoma viral replication at 3e-6M; assay type: functional; summary of the method: as §2
Rous sarcoma virus [11] = assay: Compound tested for its effect on Rous sarcoma viral replication and virus yield was determined at 7e-6M; assay type: functional; summary of the method: as §2
Rous sarcoma virus [12] = assay: Compound was tested for percent inhibition against Rous sarcoma viral replication at 7e-6M; assay type: functional; summary of the method: as §2
Rous sarcoma virus [13] = assay: Compound tested for its effect on Rous sarcoma viral replication and virus yield was determined at 5e-6M; assay type: functional; summary of the method: as §2
Rous sarcoma virus [14] = assay: Compound was tested for percent inhibition against Rous sarcoma viral replication at 5e-6M; assay type: functional; summary of the method: as §2

SMILES	IC50 (Rous sarcoma virus [1]) [µM]	IC50 (L1210 [2]) [µM]	IC50 (L1210 [3]) [µM]	further results
N/C(=N\O)N/N=C/c1ccc(OCc2ccccc2)cc1	8.1	25.1	25.3	
N/C(=N\O)N/N=C/c1cccnc1	81	22.9	23.1	
COc1ccc(OC)c(/C=N/N=C(\N)NO)c1.Cc1ccc(S(=O)(=O)O)cc1	2.7	7.08	7.1	Virus yield (Rous sarcoma virus [4]): 31000 ffu ml-1; Inhibition (Rous sarcoma virus [5]): 80%
Cc1ccc(S(=O)(=O)O)cc1.N#Cc1ccc(/C=N/N/C(N)=N/O)cc1	97.2	9.33	9.4	LD50 [6]: 156 mg/kg
Cc1ccc(S(=O)(=O)O)cc1.N/C(=N\O)N/N=C/c1ccc2ccccc2n1	43.8	6.76	6.8	Inhibition (Rous sarcoma virus [7]): 84%; Virus yield (Rous sarcoma virus [8]): 25000 ffu ml-1
Cc1ccc(S(=O)(=O)O)cc1.N/C(=N\O)N/N=C/c1cc(Br)cc(Br)c1O	6.5	16.6	16.5	T/C (Mus musculus): 140%
Cc1ccc(S(=O)(=O)O)cc1.N/C(=N\O)N/N=C/c1nccc2ccccc12	15.8	3.31		Virus yield (Rous sarcoma virus [9]): 34000 ffu ml-1; Inhibition (Rous sarcoma virus [10]): 79%; ID50 (L1210 [3]): 3.3 µM
Cc1ccc(S(=O)(=O)O)cc1.N/C(=N\O)N/N=C/C1CC2C=CC1C2 (stereo not drawn)		10.7	10.6	Virus yield (Rous sarcoma virus [11]): 9300 ffu ml-1; Inhibition (Rous sarcoma virus [12]): 94%
N/C(=N\O)N/N=C/c1ccc(C(F)(F)F)cc1	11.8	9.12	9.2	
N/C(=N\O)N/N=C/c1ccc(Cl)c([N+](=O)[O-])c1	9.6	12.6	12.7	
CS(=O)(=O)Oc1cccc(/C=N/N=C(\N)NO)c1	35.2	14.8	14.8	
Cc1ccc(S(=O)(=O)O)cc1.Cn1cccc1/C=N/N=C(\N)NO	4.5	2.69	2.7	Virus yield (Rous sarcoma virus [13]): 90000 ffu ml-1; LD50 [6]: 322 mg/kg; Inhibition (Rous sarcoma virus [14]): 44%
N/C(=N\O)N/N=C/c1cccc([N+](=O)[O-])c1	35.7	7.59	7.6	
NC(=O)NO [HYDROXYUREA]		21.4	21.6	
